What was measured:
[1] = system: Rattus norvegicus; assay: In vivo prevention of sciatic nerve fructose accumulation in streptozotocin diabetic rat by acute assay (tid x 4); assay type: functional
How it was run: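 Streptozotocin-diabetic rats dosed three times daily, starting 4 h after STZ, to prevent sciatic nerve fructose accumulation. Activity is reported as ED90 in mg/kg/d.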

[2] = target: T1, Sorbitol dehydrogenase (Homo sapiens, UniProt Q00796); assay: In vitro inhibition against human recombinant sorbitol dehydrogenase
T1 sequence (Q00796 whole entry): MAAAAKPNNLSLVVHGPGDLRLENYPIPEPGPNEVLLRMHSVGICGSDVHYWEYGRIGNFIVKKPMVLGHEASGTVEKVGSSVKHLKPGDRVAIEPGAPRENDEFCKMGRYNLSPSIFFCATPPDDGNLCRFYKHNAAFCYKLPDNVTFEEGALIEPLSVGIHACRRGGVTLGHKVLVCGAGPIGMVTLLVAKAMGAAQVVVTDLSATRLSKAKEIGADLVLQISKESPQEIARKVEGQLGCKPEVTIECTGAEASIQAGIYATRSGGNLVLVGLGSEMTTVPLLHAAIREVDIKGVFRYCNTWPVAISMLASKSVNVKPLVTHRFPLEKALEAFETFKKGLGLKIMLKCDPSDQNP

[3] = target: T2, Sorbitol dehydrogenase (Rattus norvegicus, UniProt P27867); assay: Inhibition of recombinant rat sorbitol dehydrogenase
T2 sequence (P27867 whole entry): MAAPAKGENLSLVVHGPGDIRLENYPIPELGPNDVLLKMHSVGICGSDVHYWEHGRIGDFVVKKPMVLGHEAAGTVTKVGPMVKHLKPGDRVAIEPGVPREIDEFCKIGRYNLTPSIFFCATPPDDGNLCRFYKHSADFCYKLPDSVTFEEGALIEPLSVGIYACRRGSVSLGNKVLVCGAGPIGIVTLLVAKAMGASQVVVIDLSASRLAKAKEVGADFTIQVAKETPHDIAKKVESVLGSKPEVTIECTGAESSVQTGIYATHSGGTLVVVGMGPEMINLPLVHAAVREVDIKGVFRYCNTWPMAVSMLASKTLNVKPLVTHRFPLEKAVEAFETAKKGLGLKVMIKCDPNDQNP

[4] = system: Rattus norvegicus; assay: In vivo reversal of sciatic nerve fructose accumulation in streptozotocin rat by chronic assay at 1 mg/kg (qd x 5); assay type: functional
How it was run: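 Reversal design in STZ rats: once-daily dosing began 5 days after STZ. Sciatic nerve fructose was measured and activity expressed as % normalization at 1 mg/kg.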

[5] = target: T1, Sorbitol dehydrogenase; assay: In vitro inhibition against human recombinant Sorbitol dehydrogenase
[6] = target: T2, Sorbitol dehydrogenase; assay: Inhibition of recombinant rat Sorbitol dehydrogenase

IC50 [2] [nM] | IC50 [3] [nM] | IC50 [5] [nM] | IC50 [6] [nM] | SMILES | ED90 [1] [mg/kg/day] | Reversal [4] [%]
212 | 227 |  |  | CC(=O)c1nccc(N2C[C@@H](C)N(c3ccnc(C(C)=O)n3)[C@@H](C)C2)n1 | 0.9 | 92
 |  | 831 | 640 | C[C@H](O)c1nccc(N2C[C@@H](C)N(c3ccnc([C@H](C)O)n3)[C@@H](C)C2)n1 | 0.7 | 84
19 | 18 |  |  | CC(=O)c1nccc(N2C[C@@H](C)N(c3ccnc([C@@H](C)O)n3)[C@@H](C)C2)n1 | 0.2 | 94
33 | 29 |  |  | C[C@H](O)c1nccc(N2C[C@@H](C)N(c3ccnc([C@@H](C)O)n3)[C@@H](C)C2)n1 | 0.4 | 81
6 | 5 |  |  | CC(=O)c1nccc(N2[C@H](C)CN(c3ccnc([C@@H](C)O)n3)C[C@@H]2C)n1 | 0.5 | 77
 |  | 19 | 27 | C[C@H](O)c1nccc(N2[C@H](C)CN(c3ccnc([C@@H](C)O)n3)C[C@@H]2C)n1 | 0.8 | 81
 |  | 28 | 8 | CC(O)c1nccc(N2C[C@@H](C)N(c3ccnc(C(C)O)n3)[C@@H](C)C2)n1 (some centres not stated) | 0.6 | 92
10 | 17 |  |  | C[C@@H]1CN(c2ccnc([C@@H](C)O)n2)C[C@H](C)N1c1ccnc([C@@H](C)O)n1 | 0.2 | 90

Source: ChEMBL document CHEMBL1135127, “SAR and species/stereo-selective metabolism of the sorbitol dehydrogenase inhibitor, CP-470,711” (Bioorg Med Chem Lett, 2002)
